In brackets after ≈: the same amount, converted by molar mass.
What was measured:
Format in all cases: functional
[1] = test system: Mycobacterium tuberculosis; test: Antibacterial activity against multi drug resistant Mycobacterium tuberculosis 421/96 isolate
Method in brief: (§1)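 MIC against clinical MTB isolates by the macrodilution broth method in Middlebrook broth enriched with 10% ADC. Values are in µg/mL.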

[2] = test system: Mycobacterium tuberculosis; test: Antibacterial activity against multi drug resistant Mycobacterium tuberculosis 296/04 isolate; method in brief: as §1
[3] = test system: Mycobacterium tuberculosis; test: Antibacterial activity against multi drug resistant Mycobacterium tuberculosis 275/05 isolate; method in brief: as §1
[4] = test system: Mycobacterium tuberculosis; test: Antibacterial activity against multi drug resistant Mycobacterium tuberculosis 326/04 isolate; method in brief: as §1
[5] = test system: Mycobacterium tuberculosis; test: Antibacterial activity against multi drug resistant Mycobacterium tuberculosis 482/98 isolate; method in brief: as §1
[6] = test system: Mycobacterium tuberculosis; test: Antibacterial activity against multi drug resistant Mycobacterium tuberculosis 134/02 isolate; method in brief: as §1
[7] = test system: Mycobacterium tuberculosis; test: Antibacterial activity against multi drug resistant Mycobacterium tuberculosis 586/98 isolate; method in brief: as §1
[8] = test system: Mycobacterium tuberculosis; test: Antibacterial activity against multi drug resistant Mycobacterium tuberculosis 43/05 isolate; method in brief: as §1
[9] = test system: Mycobacterium tuberculosis; test: Antibacterial activity against multi drug resistant Mycobacterium tuberculosis 158/97 isolate; method in brief: as §1
[10] = test system: Mycobacterium tuberculosis; test: Antibacterial activity against multi drug resistant Mycobacterium tuberculosis 149/03 isolate; method in brief: as §1
[11] = test system: Mycobacterium tuberculosis; test: Antibacterial activity against multi drug resistant Mycobacterium tuberculosis 520/98 isolate; method in brief: as §1

Row | SMILES | MIC [1] [µg/mL] | MIC [2] [µg/mL] | MIC [3] [µg/mL] | MIC [4] [µg/mL] | MIC [5] [µg/mL] | MIC [6] [µg/mL] | MIC [7] [µg/mL] | MIC [8] [µg/mL] | MIC [9] [µg/mL] | MIC [10] [µg/mL] | MIC [11] [µg/mL]
1 | Cc1ccc(-c2cc(CN3CCSCC3)c(C)n2-c2ccc(F)cc2)cc1 | 0.5 (≈ 1.31 µM) | 0.5 (≈ 1.31 µM) | 0.5 (≈ 1.31 µM) | 32 (≈ 84.1 µM) | 0.5 (≈ 1.31 µM) | 0.5 (≈ 1.31 µM) | 0.5 (≈ 1.31 µM) | 0.5 (≈ 1.31 µM) | 0.5 (≈ 1.31 µM) | 0.5 (≈ 1.31 µM) | 0.5 (≈ 1.31 µM)
2 | Cc1c(CN2CCSCC2)cc(-c2ccc(F)cc2)n1-c1ccccc1F | 2 (≈ 5.2 µM) | 2 (≈ 5.2 µM) | 2 (≈ 5.2 µM) | > 32 | 2 (≈ 5.2 µM) | 2 (≈ 5.2 µM) | 2 (≈ 5.2 µM) | 0.5 (≈ 1.3 µM) | 0.5 (≈ 1.3 µM) | 2 (≈ 5.2 µM) | 2 (≈ 5.2 µM)
